Activity calls are given as the source filed them. The rule behind the calls is not given here.
How the values were obtained:
Plasmodium falciparum [1] = assay: Gametocytocidal activity against Plasmodium falciparum 3D7 elo1-pfs16-CBG99 late-stage (4 to 5) gametocytes assessed as inhibition of parasite viability after 72 hrs by luciferase reporter assay; assay type: functional, organism-based; conditions: 3D7 elo1-pfs16-CBG99, 72 h
Method in brief: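 Transgenic 3D7elo1-pfs16-CBG99 gametocytes express CBG99 luciferase from the pfs16 promoter. Stage IV–V gametocytes (Giemsa-checked) were exposed at day 8–10 after NAG addition to serial dilutions in complete medium for 72 h. Samples at 2% haematocrit were then mixed 1:1 with D-luciferin (1 mM, pH 5.5 citrate) for 10 min and luminescence was read. IC50 came from non-linear regression, mean of ≥3 experiments in duplicate.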

Plasmodium falciparum [2] = assay: (§1) Antiplasmodial activity against gametocytes of Plasmodium falciparum NF54 infected in Anopheles mosquitoes assessed as decrease in infection prevalance measured at baseline infection intensity of 30 oocysts/midgut pre-treated with compound for 24 hrs before feeding and measured 8 days post infection by standard membrane feeding assay; assay type: functional, organism-based
Method in brief: (§2)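 NF54-HGL luciferase-reporter gametocytes were pre-incubated with compound for 24 h, then membrane-fed to Anopheles mosquitoes. Infection was read by luminescence 8 d post-infection, with 24 mosquitoes analysed per feed and each feed done in duplicate. IC50 was derived for infection intensity and for prevalence at a baseline of 30 oocysts/midgut.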

Plasmodium berghei [3] = assay: (§3) Antimalarial activity against liver stage form of mCherry expressing Plasmodium berghei ANKA sporozoites infected in mouse primary hepatocytes assessed as inhibition of detached cell formation rate at 0.0625 to 4 uM administered 2 hrs post infection and measured after 48 hrs post infection with medium change at 24 hrs post infection by fluorescent microscopic analysis; assay type: functional, organism-based
Method in brief: (§4)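 Parasite number and size in unfixed cells by automated microscopy at 48 hpi. Detached cells collected at 65 hpi, counted by fluorescence microscopy, expressed as % of 48 h parasite number. n = 4; one-way ANOVA with Dunnett's test.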

[4] = Cardiotoxicity in Langendorff perfused Wistar rat heart assessed as coronary perfusion pressure at 0.1 to 10 uM; assay type: toxicity, tissue-based
Plasmodium falciparum [5] = assay: Antiplasmodial activity against chloroquine-resistant Plasmodium falciparum W2 after 72 hrs by lactate dehydrogenase assay; assay type: functional, organism-based; conditions: W2, 72 h
Method in brief: (§5)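 Asynchronous blood-stage cultures at 1–1.5% parasitemia and 1% final hematocrit in human A+ RBCs, RPMI 1640 with 1% AlbuMax, hypoxanthine, HEPES and glutamine. Serial dilutions from DMSO stocks, final DMSO <1%. Incubated 72 h at 37 °C under 1% O₂/5% CO₂. IC50 is the mean of ≥3 experiments in duplicate.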

[6] = Cytotoxicity against mouse NIH/3T3 cells after 24 hrs by neutral red uptake assay; assay type: cell-based, NIH3T3; conditions: read-out: TC50
Method in brief: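 NIH3T3 cells exposed for 24 h; viability by neutral red uptake. Mean of three experiments, six replicates each.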

[7] = Cardiotoxicity in Langendorff perfused Wistar rat heart assessed as QTc interval time at 10 uM by electrocardiography (reference value: 76.45 to 80.07 milliseconds); assay type: toxicity, tissue-based
[8] = Cardiotoxicity in Langendorff perfused Wistar rat heart assessed as cycle length interval time at 1 uM by electrocardiography (reference value: 217.15 to 242.23 milliseconds); assay type: toxicity, tissue-based
[9] = Cardiotoxicity in Langendorff perfused Wistar rat heart assessed as PQ interval time at 0.1 uM by electrocardiography (reference value: 41.13 to 42.63 milliseconds); assay type: toxicity, tissue-based
[10] = biological target: T1, Phosphoethanolamine N-methyltransferase (Plasmodium falciparum) (UniProt Q8IDQ9); assay: Inhibition of plasmodium falciparum phosphoethanolamine N-methyltransferase expressed in Escherichia coli assessed as remaining enzyme activity at 100 uM using phosphoethanolamine as substrate and [methyl-14C] SAM by radiochemical assay
T1 sequence (whole entry): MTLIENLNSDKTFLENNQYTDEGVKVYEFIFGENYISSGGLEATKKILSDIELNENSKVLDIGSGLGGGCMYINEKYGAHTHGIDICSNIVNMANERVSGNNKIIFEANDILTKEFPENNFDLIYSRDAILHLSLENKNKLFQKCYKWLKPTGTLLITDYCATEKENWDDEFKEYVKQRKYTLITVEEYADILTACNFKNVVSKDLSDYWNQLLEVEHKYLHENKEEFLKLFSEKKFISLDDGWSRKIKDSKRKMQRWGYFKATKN
Method in brief: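 Recombinant PfPMT purified from E. coli, 2 μg per 100 μL reaction. Buffer 0.1 M HEPES-KOH pH 8.0, 2 mM Na2EDTA, 10% glycerol, 5% DMSO, with 30 μM SAM (100 nCi [methyl-14C]SAM) and 55 μM phosphoethanolamine; radiochemical read-out.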

[11] = Cardiotoxicity in Langendorff perfused Wistar rat heart assessed as QRS interval time at 0.1 uM by electrocardiography (reference value: 13.31 to 14.35 milliseconds); assay type: toxicity, tissue-based
[12] = Cardiotoxicity in Langendorff perfused Wistar rat heart assessed as QTc interval time at 1 uM by electrocardiography (reference value: 76.45 to 80.07 milliseconds); assay type: toxicity, tissue-based
Plasmodium falciparum [13] = assay: Gametocytocidal activity against Plasmodium falciparum NF54 HGL gametocytes assessed as inhibition of parasite viability after 72 hrs by ONE-Glo reagent based luminescence assay; assay type: functional, organism-based
Method in brief: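 NF54 gametocytes raised in 5% haematocrit RPMI1640/10% human serum, with 50 mM NAG on days 4–9. Mainly stage IV gametocytes isolated on day 11 by Percoll gradient and seeded at 5000 cells/well, final DMSO 0.1%. Incubated 72 h at 37 °C, 3% O2, 4% CO2; viability by ONE-Glo luminescence.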

[14] = Cardiotoxicity in Langendorff perfused Wistar rat heart assessed as PQ interval time at 3 uM by electrocardiography (reference value: 41.13 to 42.63 milliseconds); assay type: toxicity, tissue-based
[15] = Cardiotoxicity in Langendorff perfused Wistar rat heart assessed as frequency of heart rate at 0.1 uM by electrocardiography (reference value: 247.05 to 275.90 bpm); assay type: toxicity, tissue-based
Plasmodium falciparum [16] = assay: Antiplasmodial activity against asexual blood stage Plasmodium falciparum NF54 after 72 hrs by SYBR green-based fluorometric analysis; assay type: functional, organism-based; conditions: NF54, 72 h
Method in brief: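 Asexual NF54 seeded at 0.83% parasitaemia, 1.5% haematocrit, in RPMI1640 with 10% human serum. Serial dilutions, final DMSO 0.1%. Incubated 72 h at 37 °C under 3% O2, 4% CO2, then read by SYBR Green fluorescence.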

Plasmodium falciparum [17] = assay: Antiplasmodial activity against chloroquine-sensitive Plasmodium falciparum D10 after 72 hrs by lactate dehydrogenase assay; assay type: functional, organism-based; conditions: D10, 72 h; method in brief: as §5
[18] = Cardiotoxicity in Langendorff perfused Wistar rat heart assessed as QTc interval time at 3 uM by electrocardiography (reference value: 76.45 to 80.07 milliseconds); assay type: toxicity, tissue-based
[19] = Cardiotoxicity in Langendorff perfused Wistar rat heart assessed as PQ interval time at 10 uM by electrocardiography (reference value: 41.13 to 42.63 milliseconds); assay type: toxicity, tissue-based
Plasmodium falciparum [20] = assay: as §1, with “intensity” for “prevalance”; assay type: functional, organism-based; method in brief: as §2
Plasmodium berghei [21] = assay: as §3, with “reduction in parasite load” for “inhibition of detached cell formation rate”; assay type: functional, organism-based; method in brief: as §4

Clc1ccc(-c2ccc(CNCC3CCNCC3)o2)c(-c2ccccc2)c1
IC50 (Plasmodium falciparum [1]): 1400 nM | IC50 (Plasmodium falciparum [2]): 830 nM | Activity (Plasmodium berghei [3]): inactive | Activity [4]: Non-Toxic | IC50 (Plasmodium falciparum [5]): 2400 nM | CC50 at 24 h [6]: 20 µM | Time [7]: 83.77 ms | Time [8]: 217.02 ms | Time [9]: 41.24 ms | Activity [10]: 30% | Time [11]: 14.2 ms | Time [12]: 77.21 ms | IC50 (Plasmodium falciparum [13]): 43 nM | Time [14]: 45.47 ms | Activity [15]: 276.19 bpm | IC50 (Plasmodium falciparum [16]): 670 nM | IC50 (Plasmodium falciparum [17]): 880 nM | Time [18]: 78.56 ms | Time [19]: 65.08 ms | IC50 (Plasmodium falciparum [20]): 210 nM | Activity (Plasmodium berghei [21]): inactive

Source: ChEMBL document CHEMBL4229360, “Antimalarial agents against both sexual and asexual parasites stages: structure-activity relationships and biological studies of the Malaria Box compound 1-[5-(4-bromo-2-chlorophenyl)furan-2-yl]-N-[(piperidin-4-yl)methyl]methanamine (MMV019918) and analogues” (Eur J Med Chem, 2018)
